Activity calls are given as the source filed them. The calls are words filed in the database; no cut-off is given here.
Experiments:
[1] = Cytotoxicity against human K562/A02 cells expressing p-glycoprotein assessed as cell killing at 5 uM after 72 hrs by MTS assay; type: cell-based; conditions: k562/a02, 72 h
[2] = tested on: K562; assay: Cytotoxicity against human K562 cells assessed as cell killing at 5 uM after 72 hrs by MTS assay; type: cell-based; conditions: k562, 72 h
[3] = Cytotoxicity against human K562/A02 cells expressing p-glycoprotein after 72 hrs by MTS assay; type: functional, cell-based; conditions: K562/A02, 72 h
Summary of the method: (§1)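 K562 and K562/A02 cells (1 × 10⁴/well) seeded in RPMI-1640 and incubated 24 h. Exponentially growing cells then exposed to various compound concentrations for 72 h at 37 °C (5% CO₂, 95% humidity). MTS added for 3 h more, absorbance read at 490 nm. IC₅₀ from dose-response curves, mean of triplicate experiments.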

[4] = tested on: K562; assay: Cytotoxicity against human K562 cells after 72 hrs by MTS assay; type: functional, cell-based; conditions: K562, 72 h; summary of the method: as §1
[5] = tested on: K562/A02; assay: Reversal of p-glycoprotein-mediated multidrug-resistant in human K562/A02 cells assessed as increase of adriamycin-induced cytotoxic effect at 2.5 uM after 72 hrs by MTS assay; type: cell-based
Summary of the method: (§2)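 Viability by MTS assay. Survival rate expressed as percent growth relative to untreated control, mean ± S.D. of three independent experiments.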

[6] = target: T1, ATP-dependent translocase ABCB1 (Homo sapiens, UniProt P08183); assay: Inhibition of p-glycoprotein mRNA expression in human K562/A02 cells at 5 uM after 72 hrs by RT-PCR analysis; type: functional, cell-based; conditions: k562/a02, 72 h
[7] = target: T1, ATP-dependent translocase ABCB1; assay: Inhibition of p-glycoprotein protein expression in human K562/A02 cells at 5 uM after 72 hrs by Western blot analysis; type: functional, cell-based; conditions: k562/a02, 72 h
[8] = target: T1, ATP-dependent translocase ABCB1; assay: Inhibition of p-glycoprotein in human K562/A02 cells assessed as accumulation of rhodamine 123 at 10 uM by flow cytometry relative to control; type: cell-based; conditions: k562/a02, 10 µM
Summary of the method: (§3)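 Rh123 or adriamycin (0.5) then added for 30 min. Stopped with ice-cold PBS and centrifugation, washed three times in ice-cold PBS, analysed by flow cytometry. Fluorescence expressed as fold of 0.1% DMSO control; three independent experiments.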

[9] = target: T1, ATP-dependent translocase ABCB1; assay: Inhibition of p-glycoprotein in human K562/A02 cells assessed as accumulation of rhodamine 123 by flow cytometry; type: cell-based; summary of the method: as §3
[10] = tested on: K562; assay: Induction of rhodamine 123 accumulation in human K562 cells at 0.3 to 10 uM by flow cytometry; type: functional, cell-based; summary of the method: as §3
[11] = tested on: K562; assay: Induction of adriamycin accumulation in human K562 cells at 0.3 to 10 uM by flow cytometry; type: functional, cell-based; summary of the method: as §3
[12] = tested on: K562/A02; assay: Reversal of p-glycoprotein-mediated multidrug-resistant in human K562/A02 cells assessed as increase of adriamycin-induced cytotoxic effect at 5 uM after 72 hrs by MTS assay; type: cell-based; summary of the method: as §2
[13] = Reversal of p-glycoprotein-mediated multidrug-resistant in human K562/A02 cells assessed as increase of adriamycin-induced cytotoxic effect at 10 uM treated 24 hrs before adriamycin challenge followed by drug washout by MTS assay
[14] = Reversal of p-glycoprotein-mediated multidrug-resistant in human K562/A02 cells assessed as increase of adriamycin-induced cytotoxic effect at 10 uM treated for 24 hrs followed by adriamycin treated 6 hrs after drug washout by MTS assay
[15] = Reversal of p-glycoprotein-mediated multidrug-resistant in human K562/A02 cells assessed as increase of adriamycin-induced cytotoxic effect at 10 uM treated for 24 hrs followed by adriamycin treated 12 hrs after drug washout by MTS assay
[16] = Reversal of p-glycoprotein-mediated multidrug-resistant in human K562/A02 cells assessed as increase of adriamycin-induced cytotoxic effect at 10 uM treated for 24 hrs followed by adriamycin treated 24 hrs after drug washout by MTS assay; conditions: K562/A02, 24 h
[17] = target: T1, ATP-dependent translocase ABCB1; assay: Inhibition of p-glycoprotein in human K562/A02 cells assessed as accumulation of adriamycin by flow cytometry; type: cell-based; summary of the method: as §3
[18] = tested on: K562; assay: Ratio of IC50 for human K562/A02 cells expressing p-glycoprotein to IC50 for human K562 cells; type: functional
[19] = Induction of ATPase activity of p-glycoprotein at 200 uM by luminescence assay relative to control
[20] = target: T1, ATP-dependent translocase ABCB1; assay: Inhibition of p-glycoprotein-mediated rhodamine 123 efflux in human K562/A02 cells after 60 mins by fluorescence microscopic analysis; type: cell-based; conditions: k562/a02, 1 h
[21] = target: T1, ATP-dependent translocase ABCB1; assay: Inhibition of p-glycoprotein-mediated rhodamine 123 efflux in human K562/A02 cells at 2.5 uM after 60 mins by fluorescence microscopic analysis; type: cell-based; conditions: k562/a02, 1 h
[22] = tested on: K562/A02; assay: Reversal of p-glycoprotein-mediated multidrug-resistant in human K562/A02 cells assessed as increase of adriamycin-induced cytotoxic effect at 1.25 uM after 72 hrs by MTS assay; type: cell-based; summary of the method: as §2
[23] = Cytotoxicity against human K562/A02 cells expressing p-glycoprotein assessed as cell survival rate at 1.25 uM after 72 hrs by MTS assay; type: cell-based; conditions: read-out: Activity
[24] = tested on: K562/A02; assay: Reversal of p-glycoprotein-mediated multidrug-resistant in human K562/A02 cells assessed as increase of adriamycin-induced cytotoxic effect after 72 hrs by MTS assay; type: cell-based; summary of the method: as §2
[25] = tested on: K562; assay: Potentiation of adriamycin-induced cytotoxic effect in human K562 cells assessed as cell survival rate at 1.25 to 5 uM after 72 hrs by MTS assay; type: functional, cell-based; summary of the method: as §2
[26] = Reversal of p-glycoprotein-mediated multidrug-resistant in human K562/A02 cells assessed as increase of adriamycin-induced cytotoxic effect at 2.5 uM treated 24 hrs before adriamycin challenge followed by drug washout by MTS assay; type: cell-based
[27] = Reversal of p-glycoprotein-mediated multidrug-resistant in human K562/A02 cells assessed as increase of adriamycin-induced cytotoxic effect at 2.5 uM treated for 24 hrs followed by adriamycin treated 6 hrs after drug washout by MTS assay; type: cell-based
[28] = Reversal of p-glycoprotein-mediated multidrug-resistant in human K562/A02 cells assessed as increase of adriamycin-induced cytotoxic effect at 2.5 uM treated for 24 hrs followed by adriamycin treated 12 hrs after drug washout by MTS assay; type: cell-based
[29] = Reversal of p-glycoprotein-mediated multidrug-resistant in human K562/A02 cells assessed as increase of adriamycin-induced cytotoxic effect at 2.5 uM treated for 24 hrs followed by adriamycin treated 24 hrs after drug washout by MTS assay; type: cell-based; conditions: K562/A02, 24 h
[30] = Induction of ATPase activity of p-glycoprotein at 40 uM by luminescence assay relative to control

T1 sequence (P08183 whole entry): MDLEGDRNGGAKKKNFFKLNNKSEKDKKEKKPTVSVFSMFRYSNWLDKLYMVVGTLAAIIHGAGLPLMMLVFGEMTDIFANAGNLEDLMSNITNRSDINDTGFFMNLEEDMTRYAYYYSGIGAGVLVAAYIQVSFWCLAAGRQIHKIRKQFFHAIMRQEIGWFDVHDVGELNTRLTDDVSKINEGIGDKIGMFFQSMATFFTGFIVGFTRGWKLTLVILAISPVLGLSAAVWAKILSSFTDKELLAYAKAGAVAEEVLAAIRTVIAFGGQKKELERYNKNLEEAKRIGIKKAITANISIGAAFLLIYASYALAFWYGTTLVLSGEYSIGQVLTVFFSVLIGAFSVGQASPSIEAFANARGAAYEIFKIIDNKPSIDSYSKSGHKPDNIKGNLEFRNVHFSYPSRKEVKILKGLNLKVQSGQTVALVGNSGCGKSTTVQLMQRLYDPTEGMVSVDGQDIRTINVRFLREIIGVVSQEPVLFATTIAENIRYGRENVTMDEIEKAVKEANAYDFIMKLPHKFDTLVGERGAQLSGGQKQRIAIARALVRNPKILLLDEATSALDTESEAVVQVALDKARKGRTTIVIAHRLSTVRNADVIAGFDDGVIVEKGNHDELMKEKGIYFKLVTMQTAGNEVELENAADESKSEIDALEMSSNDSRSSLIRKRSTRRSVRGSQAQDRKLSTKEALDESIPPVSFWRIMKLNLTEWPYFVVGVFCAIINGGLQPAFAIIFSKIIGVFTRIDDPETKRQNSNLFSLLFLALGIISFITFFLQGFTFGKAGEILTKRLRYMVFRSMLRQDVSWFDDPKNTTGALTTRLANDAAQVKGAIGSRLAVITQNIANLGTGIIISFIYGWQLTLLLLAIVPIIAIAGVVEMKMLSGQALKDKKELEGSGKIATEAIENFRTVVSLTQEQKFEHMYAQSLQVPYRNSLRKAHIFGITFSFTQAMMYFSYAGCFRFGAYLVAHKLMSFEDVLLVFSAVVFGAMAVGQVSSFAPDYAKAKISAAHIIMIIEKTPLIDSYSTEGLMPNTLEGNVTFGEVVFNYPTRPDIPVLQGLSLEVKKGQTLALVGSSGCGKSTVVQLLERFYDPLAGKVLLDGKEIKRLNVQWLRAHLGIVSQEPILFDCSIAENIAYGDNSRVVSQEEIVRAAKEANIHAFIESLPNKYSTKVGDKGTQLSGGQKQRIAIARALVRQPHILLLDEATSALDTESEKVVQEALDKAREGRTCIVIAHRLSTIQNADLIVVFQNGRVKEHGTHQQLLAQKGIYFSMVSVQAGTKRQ

Compound | Activity [1] | Activity [2] | IC50 [3] | IC50 [4] | also measured
COc1cc2c(c3c1OCO3)-c1c(cc(OC)c3c1OCO3)CN(C)C2 | 10% | 10% | 107 µM | 140 µM | –
CCN1Cc2cc(OC)c3c(c2-c2c(cc(OC)c4c2OCO4)C1=O)OCO3 | – | – | > 100 µM | > 100 µM | –
CCN1Cc2cc(OC)c3c(c2-c2c(cc(OC)c4c2OCO4)C1)OCO3 | 10% | 10% | 117 µM | 125 µM | –
COc1cc2c(c3c1OCO3)-c1c(cc(OC)c3c1OCO3)CN(CCc1ccccc1)C2 | 10% | 10% | 34.1 µM | 45.4 µM | Activity [5]: Active; inhibition (INH) [6]: Not Active; inhibition (INH) [7]: Not Active; fold change (FC) [8]: 10.1; inhibition (INH) [9]: Dose-dependent effect; Activity [10]: inactive
COC(=O)c1cc(OC)c2c(c1-c1c(C(=O)OC)cc(OC)c3c1OCO3)OCO2 [BIFENDATE] | – | – | – | – | fold change (FC) [8]: 1.2
COC(=O)CN1Cc2cc(OC)c3c(c2-c2c(cc(OC)c4c2OCO4)C1)OCO3 | – | – | > 100 µM | > 100 µM | –
COc1ccc(CCN(C)CCCC(C#N)(c2ccc(OC)c(OC)c2)C(C)C)cc1OC (stereo unspecified) | – | – | – | – | Activity [11]: inactive; Activity [12]: > 50%; IC50 [13]: 12.9 µM; IC50 [14]: 26.1 µM; IC50 [15]: 51.1 µM; IC50 [16]: 51.4 µM; inhibition (INH) [9]: Dose-dependent effect; Activity [10]: inactive; inhibition (INH) [17]: Dose-dependent effect
CCCN1Cc2cc(OC)c3c(c2-c2c(cc(OC)c4c2OCO4)C1)OCO3 | 10% | 10% | 87.6 µM | 106 µM | –
COC(=O)CN1Cc2cc(OC)c3c(c2-c2c(cc(OC)c4c2OCO4)C1=O)OCO3 | – | – | > 100 µM | > 100 µM | –
COc1cc2c(c3c1OCO3)-c1c(cc(OC)c3c1OCO3)CN(CCO)C2 | 10% | 10% | > 200 µM | > 200 µM | –
COc1cccc2c1C(=O)c1c(O)c3c(c(O)c1C2=O)C[C@@](O)(C(=O)CO)C[C@@H]3O[C@H]1C[C@H](N)[C@H](O)[C@H](C)O1 [DOXORUBICIN] | – | – | 46.7 µM | – | Ratio IC50 [18]: 108
CCCCN1Cc2cc(OC)c3c(c2-c2c(cc(OC)c4c2OCO4)C1)OCO3 | – | – | > 100 µM | 77.5 µM | –
COc1cc2c(c3c1OCO3)-c1c(cc(OC)c3c1OCO3)CN(Cc1ccccc1)C2 | 10% | 10% | 112 µM | > 200 µM | inhibition (INH) [6]: Not Active; inhibition (INH) [7]: Not Active; inhibition (INH) [8]: Active; inhibition (INH) [9]: Dose-dependent effect; Activity [10]: inactive
SODIUM ORTHOVANAD | – | – | – | – | RLU [19]: 282000
COc1cc2c(c3c1OCO3)-c1c(cc(OC)c3c1OCO3)CN(c1ccccc1)C2 | – | – | > 100 µM | > 100 µM | –
COc1cc2c(c3c1OCO3)-c1c(cc(OC)c3c1OCO3)CN(CCc1ccc3c(c1)OCO3)C2 | 10% | 10% | 46.9 µM | 53.7 µM | Activity [11]: inactive; inhibition (INH) [20]: Dose-dependent effect; inhibition (INH) [21]: Active; Activity [5]: 8%; Activity [22]: 30%; viability at 72 h, 1.25 µM [23]: 98%; Activity [12]: 6%; Activity [24]: Dose-dependent effect; Activity [25]: inactive; inhibition (INH) [6]: Not Active; inhibition (INH) [7]: Not Active; IC50 [26]: 1.78 µM; IC50 [27]: 2.47 µM; IC50 [28]: 5.03 µM; IC50 [29]: 10.3 µM; RLU [30]: 283000; fold change (FC) [8]: 11.2; inhibition (INH) [9]: Dose-dependent effect; Activity [10]: inactive; inhibition (INH) [17]: Dose-dependent effect
COc1cc2c(c3c1OCO3)-c1c(cc(OC)c3c1OCO3)C(=O)N(Cc1ccccc1)C2 | – | – | 53.4 µM | 43.5 µM | –
CCCCN1Cc2cc(OC)c3c(c2-c2c(cc(OC)c4c2OCO4)C1=O)OCO3 | – | – | 44.6 µM | 41.7 µM | –

From ChEMBL document CHEMBL2010685, “Synthesis and biological evaluation of novel bifendate derivatives bearing 6,7-dihydro-dibenzo[c,e]azepine scaffold as potent P-glycoprotein inhibitors” (Eur J Med Chem, 2012)
